Experimental data as given in article PMC3090455 (Analytical biochemistry, 2011).
Converted amounts (≈) assume the structure as drawn.

Experiments:
human mEH [1] = molecular target: T1, human mEH (Homo sapiens, UniProt P07099); assay: Specific activity of human mEH for absorbent/fluorescent substrates; assay type: biochemical; conditions: [S] 50 μM, pH 9.0, 37°C, fluorescent substrates
T1 sequence (P07099 1-455): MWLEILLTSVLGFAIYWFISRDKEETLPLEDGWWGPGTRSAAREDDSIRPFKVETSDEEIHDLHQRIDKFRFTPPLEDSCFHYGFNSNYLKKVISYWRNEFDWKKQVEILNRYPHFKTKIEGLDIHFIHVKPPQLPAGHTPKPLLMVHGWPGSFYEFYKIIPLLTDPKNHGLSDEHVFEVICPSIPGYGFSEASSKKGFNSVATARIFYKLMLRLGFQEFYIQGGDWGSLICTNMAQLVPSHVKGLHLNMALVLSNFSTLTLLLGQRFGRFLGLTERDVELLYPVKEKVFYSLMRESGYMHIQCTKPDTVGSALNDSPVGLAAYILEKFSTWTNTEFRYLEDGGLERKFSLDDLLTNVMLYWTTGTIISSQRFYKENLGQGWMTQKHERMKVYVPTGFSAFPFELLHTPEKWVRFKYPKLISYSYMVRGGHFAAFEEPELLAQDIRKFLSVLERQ
Procedure, shortened: (§1)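 Partially purified recombinant enzyme (0.5–80 μg/mL final) in 100 mM Tris/HCl pH 9.0 with 0.1 mg/mL BSA, preincubated 5 min at 37°C. Substrate added at 50 μM final from 5 mM DMSO stock; buffer-only wells gave background. Read kinetically for 5 min: 4-nitrophenol at 450 nm, or fluorescence (coumarin ex 355/em 450; naphthaldehyde ex 330/em 465). Signals converted via standard curves (0.005–0.5 μM); 8 replicates.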

human mEH [2] = molecular target: T1, human mEH; assay: High throughput screening end-point assay with 11, human mEH; assay type: biochemical; conditions: average, n = 4 for each enzyme, 30 min end-point
Procedure, shortened: (§2)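 End-point screen of a pesticide library at 10 μM final. Recombinant partially purified enzyme (human 1.6, rat 0.5 μg/mL final) in 100 mM Tris/HCl pH 8.5 with 0.1 mg/mL BSA, preincubated with compounds 5 min at 30°C. Substrate added to 25 μM, then 30 min at room temperature in the dark before fluorescence reading (ex 330/em 465 nm). Buffer-only background and full-activity control wells; duplicate averages.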

Substrate solubility = assay type: physicochemical; conditions: assay buffer, pH 9
rat mEH [3] = molecular target: T2, rat mEH (Rattus norvegicus, UniProt P07687); assay: Kinetic constants determination, rat mEH; assay type: biochemical; conditions: greater
T2 sequence (P07687 1-455): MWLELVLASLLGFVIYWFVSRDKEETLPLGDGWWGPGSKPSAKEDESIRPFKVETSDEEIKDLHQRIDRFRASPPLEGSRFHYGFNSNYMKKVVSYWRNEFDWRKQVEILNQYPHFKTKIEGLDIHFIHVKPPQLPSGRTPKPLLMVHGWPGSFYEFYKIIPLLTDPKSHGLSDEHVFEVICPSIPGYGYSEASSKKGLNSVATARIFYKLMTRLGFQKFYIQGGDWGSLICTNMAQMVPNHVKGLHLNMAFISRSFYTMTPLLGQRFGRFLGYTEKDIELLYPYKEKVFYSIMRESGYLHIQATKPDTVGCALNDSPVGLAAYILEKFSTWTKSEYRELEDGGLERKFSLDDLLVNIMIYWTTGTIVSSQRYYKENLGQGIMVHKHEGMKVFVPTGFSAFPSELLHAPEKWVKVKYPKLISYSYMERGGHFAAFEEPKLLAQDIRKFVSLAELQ

human mEH [4] = molecular target: T1, human mEH; assay: Assay conditions optimization with substrate 11, human mEH; assay type: biochemical
Procedure, shortened: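 Recombinant human mEH from baculovirus, partially purified. Enzyme titrated at 0–10 μg/mL final against 25 μM fluorogenic glycidyl carbonate substrate, in 0.1 M Tris/HCl pH 9.0 with 0.1 mg/mL BSA at 37°C, followed over 30 min. Then 1.6 μg/mL enzyme with substrate compared across six buffers (three pH values) at 30 and 37°C over 10 min, against enzyme-free background. 6-Methoxy-2-naphthaldehyde read at ex 330/em 465 nm.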

rat mEH [5] = molecular target: T2, rat mEH; assay: Specific activity of rat mEH for absorbent/fluorescent substrates; assay type: biochemical; conditions: [S] 50 μM, pH 9.0, 37°C, fluorescent substrates
Procedure, shortened: as §1

human mEH [6] = molecular target: T1, human mEH; assay: Kinetic constants determination, human mEH; assay type: biochemical; conditions: lower than for cSO
rat mEH [7] = molecular target: T2, rat mEH; assay: High throughput screening end-point assay with 11, rat mEH; assay type: biochemical; conditions: average, n = 4 for each enzyme, 30 min end-point
Procedure, shortened: as §2

Background = assay type: physicochemical
Procedure, shortened: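 Enzyme-free control wells held Tris/HCl (100 mM, pH 9.0, 0.1 mg/mL BSA), preincubated 5 min at 37°C. Substrate was added from a 5 mM DMSO stock working solution to 50 μM final, and product was read kinetically for 5 min. Read-out was 4-nitrophenol absorbance at […] fluorescence (ex 355/em 450 or ex 330/em 465 nm). Signals were converted to molar amounts via 0.005–0.5 μM standard curves; 8 replicates.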

[8] = HmEH 1.6 μg/mL, 25 μM 11, Tris/HCl pH 9.0, 37°C

COc1ccc2cc(C(C#N)OC(=O)OCC3CO3)ccc2c1 (centres unmarked) [compound 11, Cyano(6-methoxynaphthalen-2-yl)methyl (oxiran-2-ylmethyl) Carbonate]
Human mEH S/B (human mEH [1]): 4 | Human mEH Spec. act. (human mEH [1]): 25 ± 2 nmol/min/mg | Human mEH Z' (human mEH [1]): 0.66 | S/N of HTS assay (human mEH [2]): > 30 | Z' of HTS assay (human mEH [2]): 0.69 ± 0.03 | solubility (Substrate solubility): ~50 µM (≈ 15.7 µg/mL) | VM/KM relative to cSO and 9, rat mEH (rat mEH [3]): 10 fold | signal to background ratio (S/B) (human mEH [4]; [8]): ≈ 3 | signal to noise ratio (S/N) (human mEH [4]; [8]): ≈ 40 | decrease of catalytic activity of human mEH on reducing temperature (human mEH [4]; incubation temperature from 37 to 30 °C, all buffers tested, 25 μM 11): ≈ 30% | Rat mEH S/B (rat mEH [5]): 5 | Rat mEH S/N (rat mEH [5]): 48 | Rat mEH Spec. act. (rat mEH [5]): 68 ± 4 nmol/min/mg | Rat mEH Z' (rat mEH [5]): 0.73 | KM relative to cSO, human mEH (human mEH [6]): ~40 fold | S/N of HTS assay (rat mEH [7]): > 30 | Z' of HTS assay (rat mEH [7]): 0.69 ± 0.03 | reduction of background hydrolysis on reducing pH (Background; Tris/HCl, pH reduced from 9.0 to 8.5, 25 μM 11): ≈ 30% | background hydrolysis (Background; [S] 50 μM, Tris/HCl 100 mM pH 9.0, 0.1 mg/mL BSA, 37°C, fluorescent substrates): 0.018 ± 0.003 nmol/min | reduction of background hydrolysis on reducing temperature (Background; incubation temperature from 37 to 30 °C, 25 μM 11): at least 50%
